{"source": "ChEMBL document CHEMBL4041550", "about": "“Structure-Activity Relationship Study of QL47: A Broad-Spectrum Antiviral Agent” (ACS Med Chem Lett, 2017)", "key": {"[1]": {"target": "Epithelial discoidin domain-containing receptor 1 (Homo sapiens, UniProt Q08345)", "sequence (Q08345 whole entry, the tested form may be a part)": "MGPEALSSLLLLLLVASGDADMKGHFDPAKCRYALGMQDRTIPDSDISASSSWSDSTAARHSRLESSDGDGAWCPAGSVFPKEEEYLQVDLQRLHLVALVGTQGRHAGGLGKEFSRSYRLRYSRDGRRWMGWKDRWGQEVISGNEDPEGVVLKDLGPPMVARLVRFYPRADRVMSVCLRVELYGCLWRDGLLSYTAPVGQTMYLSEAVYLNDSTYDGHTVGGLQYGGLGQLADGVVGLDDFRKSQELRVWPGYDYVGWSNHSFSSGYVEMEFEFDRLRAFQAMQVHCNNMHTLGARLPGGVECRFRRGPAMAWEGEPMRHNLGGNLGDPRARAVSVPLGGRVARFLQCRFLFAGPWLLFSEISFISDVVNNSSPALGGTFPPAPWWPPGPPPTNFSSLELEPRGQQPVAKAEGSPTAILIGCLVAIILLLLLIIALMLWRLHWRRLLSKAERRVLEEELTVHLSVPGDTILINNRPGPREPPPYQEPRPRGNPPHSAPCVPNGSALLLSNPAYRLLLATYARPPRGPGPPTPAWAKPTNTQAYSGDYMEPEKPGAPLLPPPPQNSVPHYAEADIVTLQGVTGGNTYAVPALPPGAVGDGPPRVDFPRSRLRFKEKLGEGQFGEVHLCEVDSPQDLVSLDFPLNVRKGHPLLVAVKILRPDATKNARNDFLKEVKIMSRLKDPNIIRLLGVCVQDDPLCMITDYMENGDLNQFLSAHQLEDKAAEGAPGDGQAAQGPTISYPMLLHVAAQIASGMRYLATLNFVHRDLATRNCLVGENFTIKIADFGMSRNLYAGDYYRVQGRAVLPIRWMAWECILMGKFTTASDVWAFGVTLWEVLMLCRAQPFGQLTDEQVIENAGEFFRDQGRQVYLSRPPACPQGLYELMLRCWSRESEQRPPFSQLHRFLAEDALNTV", "assay": "Inhibition of GST-tagged human DDR1 catalytic domain (440 to 876 residues) expressed in baculovirus expression system by LanthaScreen assay", "method_in_brief": "(§1)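 IC50 against DDR1 and DDR2 determined with LanthaScreen binding assays.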"}, "[2]": {"target": "T1, Discoidin domain-containing receptor 2 (Homo sapiens, UniProt Q16832)", "T1 sequence (Q16832 whole entry)": "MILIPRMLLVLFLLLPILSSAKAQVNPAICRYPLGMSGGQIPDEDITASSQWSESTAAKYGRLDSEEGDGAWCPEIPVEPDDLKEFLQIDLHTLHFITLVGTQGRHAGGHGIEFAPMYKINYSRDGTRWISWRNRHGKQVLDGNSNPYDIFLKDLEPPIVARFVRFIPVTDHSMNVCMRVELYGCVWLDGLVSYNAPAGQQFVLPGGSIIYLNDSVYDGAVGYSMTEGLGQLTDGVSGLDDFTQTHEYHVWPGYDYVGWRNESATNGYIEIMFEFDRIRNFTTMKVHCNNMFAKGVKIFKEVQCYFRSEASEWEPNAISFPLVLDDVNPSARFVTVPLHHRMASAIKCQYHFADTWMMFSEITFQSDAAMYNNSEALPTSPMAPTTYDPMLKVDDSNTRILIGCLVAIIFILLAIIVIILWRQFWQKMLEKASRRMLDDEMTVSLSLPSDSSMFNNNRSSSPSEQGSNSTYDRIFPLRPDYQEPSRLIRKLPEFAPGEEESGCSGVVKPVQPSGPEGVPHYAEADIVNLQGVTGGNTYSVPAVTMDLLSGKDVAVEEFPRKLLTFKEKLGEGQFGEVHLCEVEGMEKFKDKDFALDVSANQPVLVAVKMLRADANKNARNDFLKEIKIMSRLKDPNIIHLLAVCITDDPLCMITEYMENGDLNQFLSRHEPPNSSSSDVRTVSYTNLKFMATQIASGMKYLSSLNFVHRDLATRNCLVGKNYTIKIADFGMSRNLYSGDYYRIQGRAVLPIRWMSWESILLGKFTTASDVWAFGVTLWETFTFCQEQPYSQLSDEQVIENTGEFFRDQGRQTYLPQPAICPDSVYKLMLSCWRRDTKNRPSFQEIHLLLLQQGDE", "assay": "Inhibition of GST-tagged human DDR2 cytoplasmic domain (427 to 855 residues) expressed in baculovirus expression system by LanthaScreen assay", "method_in_brief": "as §1"}, "[3]": {"assay": "AUC (infinity) in Swiss albino mouse at 2 mg/kg, iv by LC/MS/MS method", "assay_type": "ADME, organism-based", "set-up": "dose 2 mg/kg, route intravenous, time infinity", "conditions": "in vivo"}, "[4]": {"assay": "Clearance in Swiss albino mouse at 2 mg/kg, iv by LC/MS/MS method", "assay_type": "ADME, organism-based", "conditions": "in vivo", "method_in_brief": "(§2)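 Mouse pharmacokinetics after intravenous, oral or intraperitoneal dosing; plasma parameters derived were T1/2, Tmax, Cmax, AUClast, AUCinf, clearance, Vss and oral bioavailability F.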"}, "dengue virus type 2 [5]": {"system": "dengue virus type 2", "assay": "Antiviral activity against Dengue virus serotype 2 replicon harboring GVD mutant infected in HuH7 cells assessed as reduction in viral RNA translation at 2 uM measured at 6 hrs post infection by luciferase reporter gene assay relative to control", "assay_type": "functional", "set-up": "scale not given: the % may be the effect or the level left", "method_in_brief": "(§3)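 Huh7 cells transfected with in vitro-transcribed nonreplicative DENV2(GVD) reporter replicon RNA, then treated immediately with compound at 2 or 10 μM. Intracellular firefly luciferase activity read 6 h post-transfection as a measure of RNA translation and expressed relative to DMSO-treated samples. Mean ± SD of experimental duplicates, n = 3 repeats.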"}, "dengue virus type 2 [6]": {"system": "dengue virus type 2", "assay": "Antiviral activity against Dengue virus serotype 2 replicon harboring GVD mutant infected in HuH7 cells assessed as reduction in viral RNA translation at 10 uM measured at 6 hrs post infection by luciferase reporter gene assay relative to control", "assay_type": "functional", "set-up": "scale not given: the % may be the effect or the level left", "method_in_brief": "as §3"}, "[7]": {"target": "T2, Cytoplasmic tyrosine-protein kinase BMX (Homo sapiens, UniProt P51813)", "T2 sequence (P51813 whole entry)": "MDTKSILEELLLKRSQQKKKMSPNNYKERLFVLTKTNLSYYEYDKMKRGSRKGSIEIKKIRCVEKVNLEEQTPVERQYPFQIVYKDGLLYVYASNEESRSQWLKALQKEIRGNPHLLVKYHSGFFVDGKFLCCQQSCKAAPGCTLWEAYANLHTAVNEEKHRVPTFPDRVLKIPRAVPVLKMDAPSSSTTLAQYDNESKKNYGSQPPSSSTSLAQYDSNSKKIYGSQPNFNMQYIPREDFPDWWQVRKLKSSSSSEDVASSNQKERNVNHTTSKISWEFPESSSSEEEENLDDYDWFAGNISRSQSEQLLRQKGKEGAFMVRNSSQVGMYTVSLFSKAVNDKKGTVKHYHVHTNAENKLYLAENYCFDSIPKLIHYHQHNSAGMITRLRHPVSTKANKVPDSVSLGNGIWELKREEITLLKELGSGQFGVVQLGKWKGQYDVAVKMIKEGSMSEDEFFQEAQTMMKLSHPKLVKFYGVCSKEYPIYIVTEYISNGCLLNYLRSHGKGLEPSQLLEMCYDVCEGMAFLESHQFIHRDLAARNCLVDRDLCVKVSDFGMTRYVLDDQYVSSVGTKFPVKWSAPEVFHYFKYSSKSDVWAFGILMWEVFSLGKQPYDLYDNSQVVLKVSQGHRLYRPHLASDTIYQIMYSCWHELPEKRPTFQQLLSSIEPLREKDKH", "assay": "Inhibition of recombinant full length His-tagged human BMX cytoplasmic domain expressed in baculovirus expression system by Z'-Lyte assay", "method_in_brief": "(§4)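 IC50 against PIM1, PIM2, BTK and BMX determined with Z′-Lyte kinase activity assays.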"}, "[8]": {"assay": "Half life in mouse hepatic microsomes at 1 uM in presence of NADPH by LC-MS/MS method", "assay_type": "ADME, Microsome", "conditions": "liver microsomes", "method_in_brief": "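Compound incubated with mouse liver microsomes; half-life (T1/2, min) of the compound reported as a measure of metabolic stability.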"}, "[9]": {"assay": "Cmax in Swiss albino mouse at 2 mg/kg, iv by LC/MS/MS method", "assay_type": "ADME, organism-based", "set-up": "dose 2 mg/kg, route intravenous", "conditions": "in vivo", "method_in_brief": "as §2"}, "[10]": {"target": "Tyrosine-protein kinase BTK (Homo sapiens, UniProt Q06187)", "sequence (Q06187 whole entry, the tested form may be a part)": "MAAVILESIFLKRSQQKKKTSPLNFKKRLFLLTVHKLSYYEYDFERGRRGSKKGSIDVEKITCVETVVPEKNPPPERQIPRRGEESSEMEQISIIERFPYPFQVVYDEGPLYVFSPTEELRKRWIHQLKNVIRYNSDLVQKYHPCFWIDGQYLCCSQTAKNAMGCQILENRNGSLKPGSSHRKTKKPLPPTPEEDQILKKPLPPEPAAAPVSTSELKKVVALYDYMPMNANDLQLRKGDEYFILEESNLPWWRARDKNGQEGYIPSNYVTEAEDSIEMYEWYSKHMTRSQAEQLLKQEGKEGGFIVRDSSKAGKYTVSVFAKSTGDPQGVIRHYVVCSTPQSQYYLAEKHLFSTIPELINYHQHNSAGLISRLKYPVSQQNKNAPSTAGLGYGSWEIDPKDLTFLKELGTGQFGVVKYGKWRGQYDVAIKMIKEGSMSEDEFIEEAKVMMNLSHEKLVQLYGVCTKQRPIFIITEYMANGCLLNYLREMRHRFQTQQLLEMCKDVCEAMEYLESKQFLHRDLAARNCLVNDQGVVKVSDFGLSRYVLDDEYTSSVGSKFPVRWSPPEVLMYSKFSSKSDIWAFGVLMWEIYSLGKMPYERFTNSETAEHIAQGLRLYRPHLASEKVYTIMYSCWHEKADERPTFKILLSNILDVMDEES", "assay": "Inhibition of recombinant full length His-tagged human BTK cytoplasmic domain expressed in baculovirus expression system by Z'-Lyte assay", "method_in_brief": "as §4"}, "[11]": {"assay": "AUClast in Swiss albino mouse at 10 mg/kg, po by LC/MS/MS method", "assay_type": "ADME, organism-based", "set-up": "dose 10 mg/kg, time 0 - last, route oral", "conditions": "in vivo"}, "[12]": {"assay": "AUC (infinity) in Swiss albino mouse at 50 mg/kg, ip by LC/MS/MS method", "assay_type": "ADME, organism-based", "set-up": "dose 50 mg/kg, time infinity, route intraperitoneal", "conditions": "in vivo"}, "[13]": {"target": "Serine/threonine-protein kinase pim-1 (Homo sapiens, UniProt P11309)", "sequence (P11309 whole entry)": "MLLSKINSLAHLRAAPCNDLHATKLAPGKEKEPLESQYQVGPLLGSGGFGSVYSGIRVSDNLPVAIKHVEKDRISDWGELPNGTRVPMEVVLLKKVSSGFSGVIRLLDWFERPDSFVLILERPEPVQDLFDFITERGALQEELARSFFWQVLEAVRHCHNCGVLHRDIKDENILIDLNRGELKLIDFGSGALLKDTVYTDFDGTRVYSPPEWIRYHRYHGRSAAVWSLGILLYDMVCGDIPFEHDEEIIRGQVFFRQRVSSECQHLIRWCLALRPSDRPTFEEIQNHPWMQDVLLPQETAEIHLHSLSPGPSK", "assay": "Inhibition of recombinant full length His-tagged human PIM1 expressed in baculovirus expression system by Z'-Lyte assay", "method_in_brief": "as §4"}, "[14]": {"assay": "Cmax in Swiss albino mouse at 50 mg/kg, ip by LC/MS/MS method", "assay_type": "ADME, organism-based", "set-up": "dose 50 mg/kg, route intraperitoneal", "conditions": "in vivo", "method_in_brief": "as §2"}, "[15]": {"assay": "Cmax in Swiss albino mouse at 10 mg/kg, po by LC/MS/MS method", "assay_type": "ADME, organism-based", "set-up": "dose 10 mg/kg, route oral", "conditions": "in vivo", "method_in_brief": "as §2"}, "[16]": {"assay": "Half life in Swiss albino mouse at 2 mg/kg, iv by LC/MS/MS method", "assay_type": "ADME, organism-based", "conditions": "in vivo", "method_in_brief": "as §2"}, "[17]": {"assay": "Volume of distribution at steady state in Swiss albino mouse at 2 mg/kg, iv by LC/MS/MS method", "assay_type": "ADME, organism-based", "conditions": "in vivo, read-out: Vdss", "method_in_brief": "as §2"}, "[18]": {"assay": "Half life in Swiss albino mouse at 10 mg/kg, po by LC/MS/MS method", "assay_type": "ADME, organism-based", "conditions": "in vivo", "method_in_brief": "as §2"}, "[19]": {"assay": "AUC (infinity) in Swiss albino mouse at 10 mg/kg, po by LC/MS/MS method", "assay_type": "ADME, organism-based", "set-up": "dose 10 mg/kg, route oral, time infinity", "conditions": "in vivo"}}, "note": "pIC50: −log10 of the molar value.", "data": [{"smiles": "Cc1ccc(-n2c(=O)ccc3ccc4ccc(-c5cnn(C)c5)cc4c32)cc1NC(=O)/C=C/CN(C)C", "values": [{"measurement": "pIC50", "setting": "[1]", "result": 5.30}, {"measurement": "pIC50", "setting": "[2]", "result": "< 5.00"}, {"measurement": "AUC(0-inf)", "setting": "[3]", "result": 167, "unit": "ng·h/mL"}, {"measurement": "clearance", "setting": "[4]", "result": 199, "unit": "mL/min/kg"}, {"measurement": "Activity", "setting": "dengue virus type 2 [5]", "result": 65, "unit": "%"}, {"measurement": "Activity", "setting": "dengue virus type 2 [6]", "result": 95, "unit": "%"}, {"measurement": "pIC50", "setting": "[7]", "result": 5.62}, {"measurement": "half-life at 1 µM", "setting": "[8]", "result": 0.26, "unit": "h"}, {"measurement": "Cmax", "setting": "[9]", "result": 462, "unit": "ng/mL"}, {"measurement": "pIC50", "setting": "[10]", "result": 6.04}, {"measurement": "AUC(0-t)", "setting": "[11]", "result": 95.4, "unit": "ng·h/mL"}, {"measurement": "AUC(0-inf)", "setting": "[12]", "result": 8550, "unit": "ng·h/mL"}, {"measurement": "pIC50", "setting": "[13]", "result": 5.75}, {"measurement": "Cmax", "setting": "[14]", "result": 4510, "unit": "ng/mL"}, {"measurement": "Cmax", "setting": "[15]", "result": 40.4, "unit": "ng/mL"}, {"measurement": "half-life", "setting": "[16]", "result": 1.07, "unit": "h"}, {"measurement": "Vd", "setting": "[17]", "result": 9.58, "unit": "L/kg"}, {"measurement": "half-life", "setting": "[18]", "result": 1.53, "unit": "h"}, {"measurement": "AUC(0-inf)", "setting": "[19]", "result": 118, "unit": "ng·h/mL"}]}]}
